This note sets out measurements from ChEMBL document CHEMBL1158389, “Highly twisted adamantyl arotinoids: synthesis, antiproliferative effects and RXR transactivation profiles” (Eur J Med Chem, 2009).

The source made the active and inactive calls. The calls are words filed in the database; no cut-off is given here.

A word on the inhibition: it is the percentage by which the read-out fell short of the control.

In test [1] the target is T1, Retinoic acid receptor beta (Homo sapiens) (UniProt P10826).
T1 sequence (whole entry): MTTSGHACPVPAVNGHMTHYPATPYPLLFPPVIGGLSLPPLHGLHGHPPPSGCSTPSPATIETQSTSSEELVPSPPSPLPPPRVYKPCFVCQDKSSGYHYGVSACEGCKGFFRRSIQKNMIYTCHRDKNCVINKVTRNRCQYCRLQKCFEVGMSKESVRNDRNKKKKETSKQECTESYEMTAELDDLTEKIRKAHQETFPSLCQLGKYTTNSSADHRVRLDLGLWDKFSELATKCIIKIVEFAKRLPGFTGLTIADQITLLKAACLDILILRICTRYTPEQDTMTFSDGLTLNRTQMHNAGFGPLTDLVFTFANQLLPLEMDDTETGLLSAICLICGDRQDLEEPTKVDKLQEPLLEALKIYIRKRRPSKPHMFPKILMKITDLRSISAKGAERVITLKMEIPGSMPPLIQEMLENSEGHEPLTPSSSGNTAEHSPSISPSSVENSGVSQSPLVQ
Put plainly: Transactivation of Gal4-LBD fused human RARbeta (169 to 448) transfected in african green monkey CV1 cells assessed as luciferase activity at 2 uM after 6 hrs by Dual-light chemiluminescent assay. The class given is cell-based. The conditions noted are these: CV-1. In outline:
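Transfected CV-1 cells carried Gal4-LBD constructs: hRARα 156–462, hRARβ 169–448, hRARγ 178–454 or mRXRα 218–467. Transfection used 10 ng Gal4-LBD, 100 ng UAS-luciferase and 25 ng β-gal vector. After 16 h the medium was changed to 5% charcoal-treated FBS. Cells were stimulated with 2 μM analog for 6 h (RARα, RARβ, RXRα) or 20 h (RARγ). Reference agonists were 1 μM atRA (RARα) and 1 μM 9cRA (RXRα). Luciferase and β-galactosidase were read by chemiluminescence.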

Test [2] has as its target T2, Retinoic acid receptor alpha (Homo sapiens) (UniProt P10276).
T2 sequence (whole entry): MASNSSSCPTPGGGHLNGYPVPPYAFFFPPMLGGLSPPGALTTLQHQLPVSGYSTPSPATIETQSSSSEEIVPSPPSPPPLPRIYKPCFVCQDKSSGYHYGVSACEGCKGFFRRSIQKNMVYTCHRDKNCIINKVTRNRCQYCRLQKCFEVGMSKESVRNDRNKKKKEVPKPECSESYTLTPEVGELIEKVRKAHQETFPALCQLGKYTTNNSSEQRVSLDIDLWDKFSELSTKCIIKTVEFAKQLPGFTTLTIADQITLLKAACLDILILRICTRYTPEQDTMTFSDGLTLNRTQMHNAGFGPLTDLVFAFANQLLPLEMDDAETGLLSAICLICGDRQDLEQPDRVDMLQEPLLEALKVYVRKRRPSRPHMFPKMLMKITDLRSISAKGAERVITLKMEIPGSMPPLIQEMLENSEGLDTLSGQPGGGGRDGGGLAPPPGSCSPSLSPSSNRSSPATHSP
Briefly: Inhibition of transactivation activity of Gal4-LBD fused human RARalpha (156 to 454) transfected in atRA-stimulated african green monkey CV1 cells at 0.2 uM after 6 hrs by Dual-light chemiluminescent assay. The class given is cell-based. The conditions noted are these: CV-1, 0.2 uM. In outline:
(§1)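 Gal4 DBD (1–147) was fused to hRARα (156–462) or hRARβ (169–448) LBD. CV-1 cells (20,000/well) were co-transfected with 10 ng Gal4-LBD, 100 ng UAS-luciferase and 25 ng β-gal vector. After 16 h the medium was replaced with medium containing 5% charcoal-treated FBS. Cells got atRA plus test compound at 10-, 40- or 200-fold excess (0.2, 0.8, 4 μM) for 6 h. Luciferase and β-galactosidase were read by chemiluminescence.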

The target in test [3] is T1, Retinoic acid receptor beta (Homo sapiens). Briefly: Inhibition of transactivation activity of Gal4-LBD fused human RARbeta (169 to 448) transfected in atRA-stimulated african green monkey CV1 cells at 4 uM after 6 hrs by Dual-light chemiluminescent assay. Format: cell-based. The conditions noted are these: CV-1. In outline: as §1
The target in test [4] is T2, Retinoic acid receptor alpha (Homo sapiens). Briefly: Transactivation of Gal4-LBD fused human RARalpha (156 to 454) transfected in african green monkey CV1 cells assessed as luciferase activity at 2 uM after 6 hrs by Dual-light chemiluminescent assay. Format: cell-based. To be noted: CV-1.
Test [5] has as its system SK-OV-3. Put plainly: Antiproliferative activity against human SKOV3 cells at 4 uM after 48 hrs by MTT assay. Format: functional. The conditions noted are these: SK-OV-3, 48 h. In outline: (§2)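 Epithelial cancer lines came from ATCC and were seeded the day before in complete medium: PC-3, SkOV3 and A549 at 3,000/well; MiaPaCa-2 and BxPC-3 at 4,000; T-47D and MDA-MB-468 at 5,000. Medium was switched to 0.5% FBS just before exposure to 4 μM. Read-out was MTT (4 h, 37 °C), SDS/HCl solubilisation, A595 minus cell-free blank. Growth inhibition was taken versus DMSO (≤0.1% v/v) controls, ≥2 experiments in triplicate.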
On the technique in general: Formazan colour is commonly taken as a measure of viable cells.

The target of test [6] is T2, Retinoic acid receptor alpha (Homo sapiens). Briefly: Inhibition of transactivation activity of Gal4-LBD fused human RARalpha (156 to 454) transfected in atRA-stimulated african green monkey CV1 cells at 4 uM after 6 hrs by Dual-light chemiluminescent assay. The class given is cell-based. The conditions noted are these: CV-1. In outline: as §1
Test [7] addresses T3, Retinoic acid receptor gamma (Homo sapiens) (UniProt P13631).
T3 sequence (whole entry): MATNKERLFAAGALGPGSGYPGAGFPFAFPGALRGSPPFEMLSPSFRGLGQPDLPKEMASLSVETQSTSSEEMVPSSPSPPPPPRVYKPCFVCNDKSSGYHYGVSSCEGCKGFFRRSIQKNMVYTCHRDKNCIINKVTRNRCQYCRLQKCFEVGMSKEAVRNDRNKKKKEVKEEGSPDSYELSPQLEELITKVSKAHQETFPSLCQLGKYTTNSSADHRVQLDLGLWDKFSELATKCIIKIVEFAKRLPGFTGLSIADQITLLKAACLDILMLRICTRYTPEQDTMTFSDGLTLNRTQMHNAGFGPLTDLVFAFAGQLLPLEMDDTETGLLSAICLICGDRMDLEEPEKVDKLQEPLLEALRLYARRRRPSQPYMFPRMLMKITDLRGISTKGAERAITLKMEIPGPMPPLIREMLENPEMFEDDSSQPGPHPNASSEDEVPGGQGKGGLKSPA
Briefly: Inhibition of transactivation activity of Gal4-LBD fused human RARgamma (178 to 454) transfected in atRA-stimulated african green monkey CV1 cells at 4 uM after 20 hrs by Dual-light chemiluminescent assay. To be noted: CV-1.

The test system of test [8] is MDA-MB-468. Briefly: Antiproliferative activity against human MDA-MB-468 cells at 4 uM after 48 hrs by MTT assay. The class given is functional. To be noted: MDA-MB-468, 48 h. In outline:
as §2

Test [9] concerns T47D. Put plainly: Antiproliferative activity against human T47D cells at 4 uM after 48 hrs by MTT assay. The class given is functional. In short, it runs like this: as §2

As for `COCCOCOc1cc(C)c(-c2ccc(CC(=O)O)cc2Cl)cc1C12CC3CC(CC(C3)C1)C2`, the outcome in [1], in test [3], in test [4] and in test [7] was inactive. For the same molecule, the inhibition result in test [2] was “inactive”. Further, the inhibition at 4 µM in test [5] came out at 19.1%; in [8], 25.3%; in test [9], 27.6%. In addition, the inhibition in [6] came out at 43.7%.

On to `COCCOCOc1cc(C)c(-c2ccc3cc(C(=O)O)ccc3c2Cl)cc1C12CC3CC(CC(C3)C1)C2`, for which the result in test [1], in [3], in test [4] and in test [7] was inactive. The inhibition entry in test [2] is “inactive”. For the same molecule, the results for the inhibition at 4 µM in [5], in [8] and in [9] were 71.2%, 49.9% and 46.1%, respectively. In addition, the inhibition in test [6] turned out to be 27%.
